One data set deals with RAW264.7. The data set can be described thus: Inhibition of LPS-induced COX2 expression in mouse RAW264.7 cells at 34 uM treated 15 mins before LPS challenge measured after 18 hrs by immunoblotting. The format is functional, cell-based. Put shortly:
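RAW 264.7 cells pretreated with samples 15 min, then LPS 1 μg/mL for 18 h. Lysates (30 μg protein) run on 8% SDS-PAGE, transferred to PVDF, probed with primary and HRP secondary antibodies, ECL detection. β-actin internal control; band density quantified relative to the LPS-only control; duplicate experiment.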

Data set [1] can be described thus: Antioxidant activity assessed as nitric oxide scavenging activity at 60 uM. The format is functional. In a few lines: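 Compounds diluted tenfold in PBS and incubated with sodium nitroprusside (final compound 60 μM, SNP 5 mM) for 3 h at room temperature. Nitrite measured by Griess reagent, absorbance 540 nm. % inhibition given as average of triplicates ± standard deviation.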

Data set [2] has as its target T1, Nitric oxide synthase, inducible (Mus musculus) (UniProt P29477).
T1 sequence (whole entry): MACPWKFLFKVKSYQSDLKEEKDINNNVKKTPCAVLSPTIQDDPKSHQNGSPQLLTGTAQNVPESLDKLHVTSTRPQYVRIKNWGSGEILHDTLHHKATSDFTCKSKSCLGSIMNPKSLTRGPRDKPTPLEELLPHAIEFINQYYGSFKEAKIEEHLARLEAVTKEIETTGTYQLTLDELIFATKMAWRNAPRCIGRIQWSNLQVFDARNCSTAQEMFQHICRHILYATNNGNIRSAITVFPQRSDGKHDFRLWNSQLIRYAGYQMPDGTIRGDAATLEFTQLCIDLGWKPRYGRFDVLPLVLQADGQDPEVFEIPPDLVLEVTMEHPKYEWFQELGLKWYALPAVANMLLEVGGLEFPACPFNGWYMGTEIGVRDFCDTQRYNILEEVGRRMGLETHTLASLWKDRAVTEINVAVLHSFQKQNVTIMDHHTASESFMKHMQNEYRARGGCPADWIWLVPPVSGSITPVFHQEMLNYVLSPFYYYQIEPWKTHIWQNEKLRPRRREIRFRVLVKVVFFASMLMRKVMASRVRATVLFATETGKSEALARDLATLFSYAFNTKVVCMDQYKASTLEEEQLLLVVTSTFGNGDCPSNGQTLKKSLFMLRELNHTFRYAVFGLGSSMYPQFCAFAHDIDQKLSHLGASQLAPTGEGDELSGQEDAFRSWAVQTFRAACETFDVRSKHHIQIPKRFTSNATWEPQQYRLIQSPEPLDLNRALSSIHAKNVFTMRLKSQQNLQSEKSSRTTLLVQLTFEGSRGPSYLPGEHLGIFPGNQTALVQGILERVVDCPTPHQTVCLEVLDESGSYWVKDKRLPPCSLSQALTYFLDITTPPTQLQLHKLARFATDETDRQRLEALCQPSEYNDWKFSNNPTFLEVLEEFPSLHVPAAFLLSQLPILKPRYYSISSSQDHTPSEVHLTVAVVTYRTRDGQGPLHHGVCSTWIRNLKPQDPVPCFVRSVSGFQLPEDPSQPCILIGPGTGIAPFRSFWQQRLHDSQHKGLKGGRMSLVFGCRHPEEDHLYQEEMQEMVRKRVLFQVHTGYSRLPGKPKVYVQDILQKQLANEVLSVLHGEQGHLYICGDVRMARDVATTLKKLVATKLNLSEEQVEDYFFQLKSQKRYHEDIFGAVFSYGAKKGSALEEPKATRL
Put plainly: Inhibition of iNOS-mediated nitric oxide production in mouse RAW 264.7 cells at 34 uM pretreated 30 mins measured after 20 hrs by Griess reaction method relative to control. It counts as cell-based. In a few lines: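 RAW 264.7 macrophages seeded at 1 × 10⁵ cells/well for 24 h. Compounds in phenol red-free DMEM added 30 min before LPS (1 μg/mL), then 20 h further incubation. Nitrite in medium measured by Griess reagent at 540 nm against a sodium nitrite standard curve; inhibition at 34 μM.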
(Griess reagent forms a coloured azo dye with nitrite.)

Data set [3] addresses T1, Nitric oxide synthase, inducible (Mus musculus). Put plainly: Inhibition of iNOS-mediated nitric oxide production in LPS-stimulated mouse RAW 264.7 cells at 34 uM pretreated 30 mins before LPS challenge measured after 20 hrs by Griess reaction method relative to control. The format is cell-based.
In another data set the test system is HEK293. The data set can be described thus: Cytotoxicity against human HEK293 cells at 34 uM. The note with it: hek293, 34 µM. It counts as cell-based.
The next data set concerns the target T2, Aromatase (Homo sapiens, UniProt P11511).
T2 sequence (P11511 whole entry): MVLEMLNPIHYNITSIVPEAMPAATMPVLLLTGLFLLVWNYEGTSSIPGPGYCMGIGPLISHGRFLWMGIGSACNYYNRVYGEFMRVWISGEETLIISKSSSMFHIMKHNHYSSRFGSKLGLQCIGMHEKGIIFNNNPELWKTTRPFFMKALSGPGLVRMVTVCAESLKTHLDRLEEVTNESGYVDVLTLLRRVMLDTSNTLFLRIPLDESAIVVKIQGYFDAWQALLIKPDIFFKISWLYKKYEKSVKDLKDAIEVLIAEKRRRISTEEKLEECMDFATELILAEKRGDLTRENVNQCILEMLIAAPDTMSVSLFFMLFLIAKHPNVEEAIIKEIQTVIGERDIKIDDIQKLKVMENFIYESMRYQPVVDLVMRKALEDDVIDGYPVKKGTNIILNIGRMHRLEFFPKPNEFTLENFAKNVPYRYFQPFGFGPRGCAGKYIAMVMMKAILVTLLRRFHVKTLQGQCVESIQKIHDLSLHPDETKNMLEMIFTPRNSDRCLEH
The note with it: read-out: INH.

Data set [4] deals with NAD(P)H dehydrogenase [quinone] 1 (Mus musculus) (UniProt Q64669). The data set can be described thus: Induction of quinone reductase 1 in mouse Hepa 1c1c7 cells assessed as drug level required to double enzyme activity by MTT assay. A general note: Formazan colour is commonly taken as a measure of viable cells.

Structures are written as SMILES. Calls of active or inactive are those of the source. The calls are words filed in the database; no cut-off is given here.

NAD(P)H dehydrogenase [quinone] 1 (Mus musculus), sequence (Q64669 whole entry): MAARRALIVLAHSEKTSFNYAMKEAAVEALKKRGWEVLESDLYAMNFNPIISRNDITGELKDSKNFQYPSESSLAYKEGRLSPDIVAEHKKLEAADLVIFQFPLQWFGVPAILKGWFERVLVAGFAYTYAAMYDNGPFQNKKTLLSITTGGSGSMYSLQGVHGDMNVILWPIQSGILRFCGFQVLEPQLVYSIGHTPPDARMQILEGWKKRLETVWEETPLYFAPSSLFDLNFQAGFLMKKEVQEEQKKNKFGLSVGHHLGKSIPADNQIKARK

Regarding `O=S(=O)([O-])Oc1cc(/C=C/c2ccc(O)cc2)cc(OS(=O)(=O)[O-])c1.[K+].[K+]`, the inhibition entry with RAW264.7 was “inactive”. In addition, the Activity in data set [1] is 1.2%; in the data set with HEK293 it was “Non-toxic”. Further, the outcome in data set [2] was inactive. For the same molecule, the inhibition in data set [3] worked out at 4.8%. In addition, the inhibition at 34 µM at Aromatase was found to be 20.5%. Also, in data set [4], the CD was above 10.1 µM.

As to `O=S(=O)([O-])Oc1ccc(/C=C/c2cc(O)cc(O)c2)cc1.[K+]`, in the data set on RAW264.7, the inhibition entry was “inactive”. The results for the Activity (in data set [1]; in the data set on HEK293) were 10.3% and “Non-toxic”, respectively. Further, the result in data set [2] was inactive. The inhibition in data set [3] is 56.8%. Further, the inhibition at 34 µM at Aromatase came out at 30.4%. In addition, in data set [4], the CD was above 6.9 µM.

For the molecule `O=S(=O)([O-])Oc1cc(O)cc(/C=C/c2ccc(O)cc2)c1.[K+]`, the inhibition result in the data set with RAW264.7 was “inactive”. The Activity in data set [1] is 24.7%; in the data set with HEK293, “Non-toxic”. Besides, the outcome in data set [2] was inactive. Besides, the inhibition in data set [3] was 41%. Further, at Aromatase, the inhibition at 34 µM worked out at 28.2%. Also, the CD in data set [4] amounted to 2.6 µM.

Consider `O=S(=O)([O-])Oc1ccc(/C=C/c2cc(OS(=O)(=O)[O-])cc(OS(=O)(=O)[O-])c2)cc1.[K+].[K+].[K+]`, for which, in the data set on RAW264.7, the inhibition result is “inactive”. In addition, the Activity was 1.6% in data set [1] and “Non-toxic” with HEK293. Also, the result in data set [2] was inactive. The inhibition in data set [3] is 24.8%. For the same molecule, the inhibition at 34 µM at Aromatase was 28.5%. Further, in data set [4], the CD was above 11.7 µM.

For the origin of these results see ChEMBL document CHEMBL1177719 (J Med Chem, 2010).
